Data taken from ChEMBL document CHEMBL4765486, “Novel Nonsecosteroidal Vitamin D Receptor Modulator Combined with Gemcitabine Enhances Pancreatic Cancer Therapy through Remodeling of the Tumor Microenvironment” (J Med Chem, 2021).
Calls of active or inactive are those of the source. Unless noted, the calls are words filed in the database; no cut-off is given here.

What was measured:
[1] = molecular target: T1, Vitamin D3 receptor (Homo sapiens) (UniProt P11473); assay: Binding affinity to VDR (unknown origin) at 1 uM by fluorescence polarization assay relative to calcipotriol; settings: filed as agonist
T1 sequence (whole entry): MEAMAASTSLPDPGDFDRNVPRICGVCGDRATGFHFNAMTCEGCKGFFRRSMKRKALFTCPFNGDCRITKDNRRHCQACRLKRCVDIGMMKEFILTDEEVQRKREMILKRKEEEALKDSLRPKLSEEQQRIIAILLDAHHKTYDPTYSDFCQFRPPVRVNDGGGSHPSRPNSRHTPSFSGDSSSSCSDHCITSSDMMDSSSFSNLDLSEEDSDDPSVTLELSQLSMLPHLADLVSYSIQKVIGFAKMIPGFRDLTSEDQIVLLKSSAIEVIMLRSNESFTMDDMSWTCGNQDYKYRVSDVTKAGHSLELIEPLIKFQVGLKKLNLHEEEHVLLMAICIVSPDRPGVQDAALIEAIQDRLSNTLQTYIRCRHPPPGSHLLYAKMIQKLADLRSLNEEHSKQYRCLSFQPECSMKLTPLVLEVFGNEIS
In short: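 PolarScreen VDR competitor fluorescence polarization assay with compounds at 1 μM in triplicate. Read-out used 535 nm excitation and 590 nm emission filters.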

LTC-14 [2] = assay: Inhibition of rat LTC-14 cells activation assessed decrease in TGF-beta1 induced Acta2 mRNA expression at 0.5 uM incubated for 24 hrs by q-PCR analysis; type: functional, cell-based
In short: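 Immortalized rat PSC line LTC-14, about 1×10^5 cells per well, was grown 24 h at 37 °C in 5% CO2. Cells then received compound (0.5 μM) plus TGF-β1 for 24 h; TGF-β1 is stated as 0.5 ng/mL in the text and 5 ng/mL in the methods. Col1a1 and Acta2 mRNA were measured by RT-qPCR. Mean ± SD versus TGF-β1 alone.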

LTC-14 [3] = assay: Inhibition of rat LTC-14 cells interaction with DSL-6A/C1 cells in conditioned media assessed as inhibition of POSTN protein expression at 0.5 uM measured after 24 hrs by Western blot analysis; type: functional, cell-based
In short: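 LTC-14 cells were treated for 24 h with DSL-6A/C1 conditioned medium plus compound (0.5 μM). Proteins were separated on 10% SDS-PAGE, transferred to PVDF and probed with rabbit anti-PDGF-A or anti-POSTN, with β-actin as loading reference.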

LTC-14 [4] = assay: Inhibition of rat LTC-14 cells activation assessed as inhibition of PDGFA mRNA expression at 0.5 uM treated under conditioned media of DSL-6A/C1 cells for 24 hrs by q-PCR analysis; type: functional, cell-based
In short: (§1)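 LTC-14 PSCs were exposed for 24 h to conditioned medium from rat DSL-6A/C1 cancer cells containing compound at 0.5 μM. Pdgfa, Pdgfb, Fgf2, Hgf and Periodin mRNA were quantified by RT-qPCR. Three repeats, mean ± SD versus CM alone.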

LTC-14 [5] = assay: Inhibition of rat LTC-14 cells activation assessed as inhibition of Fgf mRNA expression at 0.5 uM treated under conditioned media of DSL-6A/C1 cells for 24 hrs by q-PCR analysis; type: functional, cell-based; in short: as §1
[6] = Cytotoxicity against rat DSL-6A/C1 cells assessed as reduction in cell proliferation at 0.5 uM incubated for 24 hrs by MTT assay; type: cell-based; settings: dsl-6a/c1, 24 h
DSL-6A/C1 [7] = assay: Antiproliferative activity against rat DSL-6A/C1 cells assessed as reduction in cell viability at 0.5 uM incubated for 24 hrs compound treated LTC-14-CM cells by MTT assay; type: functional, cell-based
In short: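 LTC-14 PSCs were pretreated with compound for 24 h. Their collected supernatant was used to culture DSL-6A/C1 cells, and proliferation was read by MTT: 4 h incubation with MTT (5 mg/mL stock), absorbance at 570 nm. Run in triplicate, compared with untreated PSC-CM.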

LTC-14 [8] = assay: Inhibition of rat LTC-14 cells activation assessed as reduction in ECM deposition resulting in doxorubicin accumulation in PSC spheres pretreated with compounds followed by doxorubicin addition by laser confocal microscopy analysis; type: functional, cell-based
In short: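 LTC-14 cells were grown in 3D culture to form PSC spheres and treated with compounds. Fluorescent doxorubicin was then added, and its penetration into the spheres was imaged by laser confocal microscopy. Three repeats, versus untreated control.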

DSL-6A/C1 [9] = assay: Potentiation of gemcitabine-induced antitumor activity against luciferase-tagged rat DSL-6A/C1 cells and GFP-tagged LTC-14 cells co-inoculated in orthotropic xenograft BALB/c nude mouse model of pancreatic cancer assessed as reduction in tumor volume at 500 ug/kg, ip administered once every 3 days for 12 days coadministered with gemcitabine at 100 mg/kg and measured after 3 days post last dose by IVIS optical imaging analysis; type: functional, organism-based; settings: dose 500.0 µg/kg, time 12.0 day
In short: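 DSL-6A/C1-luci and LTC-14-GFP cells were co-inoculated orthotopically into the pancreas of nude mice, n=5 per group. Treatment began 7 days after grafting (methods) or 14 days (text). Gemcitabine 100 mg/kg ip every 3 days, alone or with compound 500 μg/kg or calcipotriol 60 μg/kg in ethanol/polyoxyethylene castor oil/saline (1:1:18), for 12 days. Tumour growth was followed by bioluminescence imaging.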

For `CCn1cc(C(CC)(CC)c2ccc(OCC(C)O)c(C)c2)cc1C(=O)NCCN1CCN(C)CC1` (centres undefined), which RBA [1] is on record?
Its RBA is 89%.

What about the inhibition (LTC-14 [2]) of the same compound?
The inhibition was “Active”.

And the inhibition (LTC-14 [3])?
The inhibition was “Active”.

And the inhibition (LTC-14 [4])?
Its inhibition is “Active”.

And the inhibition (LTC-14 [5])?
Its inhibition is “Active”.

What about the Activity [6] of the same compound?
Its Activity is “Non-Toxic”.

And the Activity (DSL-6A/C1 [7])?
The Activity was “Active”.

What about the inhibition (LTC-14 [8]) of the same compound?
The inhibition was “Active”.

What about the TGI (DSL-6A/C1 [9]) of the same compound?
The TGI was “Active”.
